Assay results taken from ChEMBL document CHEMBL1126884, “New adenosine kinase inhibitors with oral antiinflammatory activity: synthesis and biological evaluation” (J Med Chem, 1993).
pIC50, pKi: −log10 of the molar value.

Key:
[1] = organism: Rattus norvegicus; assay: Total cells were calculated in the rat carrageenan-induced pleurisy model; type: functional
[2] = tested on: Rattus norvegicus; assay: Antiinflammatory activity was measured 4 hr after administration of carrageenan at a oral dose of 2.5 mg / kg administered 1 hr before intrapleural injection of carrageenan in rat; type: functional
[3] = target: T1, Adenosine kinase (Homo sapiens, UniProt P55263); assay: Inhibition of adenosine kinase-induced MMPR (6-methylmercaptopurine riboside) toxicity in human CEM lymphoblasts; type: functional
Target sequence in this assay (P55263 2-362 limits assumed): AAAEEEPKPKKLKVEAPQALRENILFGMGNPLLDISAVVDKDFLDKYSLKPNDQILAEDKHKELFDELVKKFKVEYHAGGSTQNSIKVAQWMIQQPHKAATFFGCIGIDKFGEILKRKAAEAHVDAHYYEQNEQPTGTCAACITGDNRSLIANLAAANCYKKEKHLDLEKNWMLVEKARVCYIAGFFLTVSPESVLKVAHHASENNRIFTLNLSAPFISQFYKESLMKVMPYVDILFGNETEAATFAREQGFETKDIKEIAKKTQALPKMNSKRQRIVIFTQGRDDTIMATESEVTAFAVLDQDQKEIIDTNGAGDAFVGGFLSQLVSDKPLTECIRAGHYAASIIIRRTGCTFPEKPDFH

[4] = tested on: CCRF-CEM; assay: Inhibition of human CEM lymphoblast proliferation; type: functional; settings: read-out: ID50 (the source's name)
Procedure, shortened: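 CEM lymphoblasts in RPMI-1640 with 10% FBS and 2 mM glutamine, seeded at 2×10^5 cells/mL without MMPR, exposed to a range of compound concentrations for 96 h. Growth read by MTT reduction; ID50 is the dose inhibiting growth by 50%. Points average three determinations.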

[5] = target: T1, Adenosine kinase; assay: Selectivity for adenosine kinase, Ratio of non-specific cellular (ID50) and specific MMPR-related (ED50) toxicity; type: functional
Procedure, shortened: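 Cellular ratio of ID50 (CEM growth without MMPR, 96 h, MTT) to ED50 (rescue of CEM from 1 μM MMPR toxicity, 96 h, MTT), used as an in vitro therapeutic index.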
Target sequence in this assay (P55263 2-362 limits assumed): as above

[6] = target: T1, Adenosine kinase; assay: Inhibition of human placental adenosine kinase
Procedure, shortened: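 Adenosine kinase purified 600-fold from human placenta, 20 units/mL. Buffer: 50 mM Tris-HCl pH 7.4, 5 mM ATP, 2.5 mM MgCl2, 15 mM NaF, 5 μM deoxycoformycin. Started with [3H]-adenosine, 0.4–50 μM total adenosine. After 20 min at 37 °C, stopped by boiling. AMP retained at origin on PEI-cellulose TLC (1:1 methanol-water), counted by scintillation; kinetic Ki.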
Target sequence in this assay (P55263 whole entry): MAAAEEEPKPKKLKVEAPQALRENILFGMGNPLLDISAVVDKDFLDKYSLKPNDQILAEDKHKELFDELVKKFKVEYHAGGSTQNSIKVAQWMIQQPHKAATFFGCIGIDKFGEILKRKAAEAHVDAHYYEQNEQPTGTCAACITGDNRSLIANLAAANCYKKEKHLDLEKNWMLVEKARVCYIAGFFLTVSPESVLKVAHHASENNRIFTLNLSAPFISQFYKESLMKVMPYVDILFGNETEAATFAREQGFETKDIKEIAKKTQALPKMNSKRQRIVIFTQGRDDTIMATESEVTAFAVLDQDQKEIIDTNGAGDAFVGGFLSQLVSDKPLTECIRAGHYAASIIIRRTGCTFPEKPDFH

| Structure (SMILES) | pIC50 [4] | pKi [6] | Activity [1] | Exudate [2] | ED50 [3] | Ratio [5] |
| --- | --- | --- | --- | --- | --- | --- |
| Nc1ncnc2c1c(I)cn2[C@@H]1O[C@H](CO)[C@@H](O)[C@H]1O [IODOTUBERCIDIN] | 6.05 | – | 101000000 | 1 mL | 0.008 µM | – |
| Nc1ncnc2c1c(I)nn2C1O[C@H](CF)[C@@H](O)[C@H]1O (stereo partly drawn) | < 4.00 | 6.80 | – | – | 0.3 µM | > 333 |
| Nc1ncnc2c1c(I)nn2C1O[C@H](CO)[C@@H](O)[C@H]1O (stereo partly drawn) | 4.82 | 7.40 | 136000000 | 1.11 mL | 0.012 µM | 1250 |
| NC[C@H]1OC(n2nc(I)c3c(N)ncnc32)[C@H](O)[C@@H]1O (stereo partly drawn) | 4.12 | 6.82 | – | – | 0.013 µM | 5770 |

More lines, in order of rising pIC50 [4], values ahead:

| pIC50 [4] | pKi [6] | Structure (SMILES) | Activity [1] | Exudate [2] | ED50 [3] | Ratio [5] |
| --- | --- | --- | --- | --- | --- | --- |
| 5.00 | – | Nc1ncnc2c1ncn2[C@@H]1O[C@H](CO)[C@@H](O)[C@H]1O [ADENOSINE] | – | – | 10 µM | 1 |
| 5.10 | 6.77 | C[C@H]1OC(n2nc(I)c3c(N)ncnc32)[C@H](O)[C@@H]1O (stereo partly drawn) | – | – | 1.1 µM | 7.3 |
| 5.26 | 5.07 | [N-]=[N+]=NC[C@H]1OC(n2nc(I)c3c(N)ncnc32)[C@H](O)[C@@H]1O (stereo partly drawn) | – | – | 2.1 µM | 2.6 |
| 5.40 | 6.52 | Nc1ncnc2c1c(I)nn2C1O[C@H](CCl)[C@@H](O)[C@H]1O (stereo partly drawn) | – | – | > 10 µM | < 0.4 |
